Source: PubChem (Johns Hopkins Ion Channel Center)
Sampled rows, rich in hits. Any-hit rate of the full collection: about 3.7%.
KCNQ1 block: inhibitors of human KCNQ1 potassium channel | B-score at 10 µM | 1.3% of 310,000 active | AID 2642 | CHO-K1 KCNQ1, FluxOR thallium flux fluorescence; hits give high values;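 active means compounds whose thallium flux B-score, printed positive for inhibition, exceeds three library SD while starting fluorescence stays within three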;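 further: channel opened by potassium depolarization with thallium stimulus after 20 min compound exposure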
KCNK9 inh: human KCNK9 channel inhibition; Q9NPC2; HEK293 KCNK9, FluxOR thallium flux fluorescence; hits give low values; B-score at 10 µM; 1.2% of 310,000 active;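 active means ratio B-score over 3 SD below the library mean, with starting fluorescence within 5 SD of its mean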;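 further: negative B-score means less thallium flux so channel inhibition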
KCNQ1 pot: potentiators or activators of human KCNQ1 potassium channel; P51787; CHO-K1 KCNQ1, thallium flux FluxOR fluorescence; hits give high values; B-score at 10 µM; 0.35% of 310,000 active; AID 2648;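 active means fluorescence ratio B-score, a plate-corrected score, at least three library SD, with initial intensity B-score within 5 SD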
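Assay system: CHO-K1 cells stably expressing KCNQ1. Medium: assay buffer for compound exposure, DMSO matched across wells. Timing: 37 °C overnight plating, 90-min dark dye load, 20-min compound pretreatment. Signal: kinetic FluxOR fluorescence, 10 s baseline plus 110 s post-stimulus.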
Kir21 inh: Kir2.1 (mouse) channel inhibition | 0.85% of 310,000 active | B-score at 10 µM | AID 1672 | HEK293-Kir2.1, FluxOR thallium flux fluorescence; hits give low values;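 active means fluorescence ratio B-score at or below minus 3 SD of library scores, with starting-brightness B-score within 2 SD, cut at about -4.2 in these data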;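 further: channel flux triggered by added potassium and thallium sulfate stimulus; B-score of peak minus minimum fluorescence over baseline after thallium stimulus; more negative B-score means stronger Kir2.1 block with less thallium influx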
hERG protect: compounds protecting human hERG from proarrhythmic drug block | Q12809 | CHO-hERG, FluxOR thallium flux, dofetilide IC70 present | activation (rescue from dofetilide block), less the hit threshold, % at 10 µM | 0.51% of 310,000 active | AID 1511;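 active means activation above the mean of controls blocked by dofetilide plus 5 SD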;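 further: thallium influx through hERG after potassium depolarization seen as dye fluorescence rise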
KCNK3 inh: human KCNK3 channel inhibition, primary screen | AID 602410 | O14649 | B-score at 10 µM | 0.84% of 340,000 active | CHO-KCNK3 thallium flux, FluxOR fluorescence; hits give low values;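 active means B-score under library mean minus 4 SD, starting fluorescence ratio at most library mean plus 5 SD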;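 further: more negative B-score means stronger inhibition of thallium flux through KCNK3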
Target sequence (O14649 whole entry, looked up): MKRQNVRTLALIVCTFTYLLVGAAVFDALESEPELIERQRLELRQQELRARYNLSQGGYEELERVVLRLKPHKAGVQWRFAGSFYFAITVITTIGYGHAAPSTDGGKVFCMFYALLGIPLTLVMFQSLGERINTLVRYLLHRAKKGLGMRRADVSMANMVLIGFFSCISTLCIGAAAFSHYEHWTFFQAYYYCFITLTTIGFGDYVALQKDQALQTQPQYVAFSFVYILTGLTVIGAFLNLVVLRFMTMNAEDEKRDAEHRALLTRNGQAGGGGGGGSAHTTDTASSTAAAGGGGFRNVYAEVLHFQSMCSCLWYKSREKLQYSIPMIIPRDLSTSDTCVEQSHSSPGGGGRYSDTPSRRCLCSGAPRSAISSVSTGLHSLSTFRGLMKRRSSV
Hits are given with their value; - = inactive; . = not tested or not shown.

SMILES	KCNQ1 block	KCNK9 inh	KCNQ1 pot	Kir21 inh	hERG protect	KCNK3 inh
CC(C)(C)c1cc[n+](-c2[nH]c(=O)sc2/C=N/NC([S-])=Nc2ccccc2)cc1	8	-	-	-	-	-
Cn1nc(-c2ccccc2)c(CSc2ccccc2)c1Cl	-	-7.3	-	-	-	-
CC(OC(=O)Cc1coc2ccc3ccccc3c12)C(=O)Nc1ncc(Cl)cc1Cl (configuration not stated)	-	-	-	-5.6	-	-
CCCCn1c(=N)n(CCOc2ccc(C)cc2)c2ccccc21	-	-	-	-4.6	-	-
CCc1ccc(/C=C/C(=O)c2cc(Br)ccc(=O)c2O)cc1	-	-	38	-	-	-
COc1ccc(C(=O)NNC(=S)NC(=O)c2cc(-c3ccccc3)nc3ccccc23)cc1	-	-	9	-	-	-
COc1ccc(NS(=O)(=O)c2ccc3ccccc3c2)c2ncccc12	-	-	11	-	5.7	-
COc1ccc(CNC(=O)CN2C(=O)NC(C)(c3ccc(Cl)cc3)C2=O)cc1 (configuration not stated)	-	-	-	-	-	-
COc1cccc(NC(=O)c2ccc(NC(=O)C(C)(C)C)cc2)c1	-	-	-	-	-	-
C=CCn1c(SCc2c(C(=O)OC)sc(N)c2C(=O)OC)nnc1-c1ccc(Br)cc1	-	-	-	-	-	-
COc1ccc(C=CC(=O)c2ccc(OC)c(OC)c2O)cc1OC	.	.	.	.	.	-
CCOC(=O)C(=CNc1ccc(Oc2cccnc2)nc1)C(=O)OCC	-	-	-	-	4.6	-
CCOC(=O)C1=C(C)N=C2SCCC(=O)N2C1c1cc(Br)ccc1OC (configuration not stated)	-	-	-	-	-	-
CCC(C(=O)NC1CCCCC1)N(Cc1cccs1)C(=O)c1snc(C(N)=O)c1N (configuration not stated)	6	-	-	-	-	-
Cc1onc(-c2ccccc2)c1C(=O)NC(=S)Nc1sc2c(c1C#N)CCCC2	-	-	8	-	16	-
CCOC(=O)Nc1cc(N)ncn1	.	.	.	.	.	-
COc1ccc(N2C(C(C)=O)=NN(c3ccccc3)C2c2cccs2)cc1 (configuration not stated)	7	-	-	-	-	-
Cc1cc(=O)oc2cc(OC(=O)c3ccco3)ccc12	-	-	-	-12.1	-	-
c1ccc(Nc2c(-c3ccco3)nc3ccccn23)cc1	-	-	-	-	-	-
COc1ccc(S(=O)(=O)N2CCOCC2)cc1NC(=O)COC(=O)c1ccc([N+](=O)[O-])s1	.	.	.	.	.	-
CCC1(c2ccc(Cl)cc2)NC(=O)N(CC(=O)N2CCN(C(=O)c3ccco3)CC2)C1=O (configuration not stated)	.	.	.	.	.	-
CCC(C)(C)NC(=O)CN(Cc1ccc(F)cc1)C(=O)CCC(=O)Nc1ccccn1	-	-	-	-	-	-
COc1ccccc1CNS(=O)(=O)c1ccc(Br)s1	-	-	-	-4.98	-	-
CCOC(=O)c1c(-c2ccccc2)oc2ccc(OCC(O)CNCCN(C)C)cc12 (configuration not stated)	-	-	-	-5.2	-	-
CCN(CC)c1ccc(/C=N/Nc2ccccc2)c(O)c1	-	-	-	-	-	-
SMILES	KCNQ1 block	KCNK9 inh	KCNQ1 pot	Kir21 inh	hERG protect	KCNK3 inh
O=C(NC(=S)Nc1ccccc1N1CCCC1)c1ccco1	-	-	12	-	-	-
O=C1CCC(C(=O)N2CCCC(Nc3ccc(F)cc3)C2)=NN1 (configuration not stated)	-	-	-	-	-	-
Clc1cnc(N/N=C/c2cccs2)c(Cl)c1	6	-	-	-	-	-
Cc1cc(C(=O)Nc2sc3c(c2C#N)CCC(C)C3)no1 (configuration not stated)	-	-	-	-	-	-
O=C(Oc1ccc2c(=O)c(Oc3ccc4ccccc4c3)coc2c1)c1cncc(Br)c1	-	-	-	-	10.5	-
CN(/N=C/c1cc(Br)cc(Br)c1O)c1cccc(C(F)(F)F)n1	-	-7.1	-	-	-	-
Cc1ccsc1C1C(C#N)=C(N)N(N(C)C)C2=C1C(=O)CCC2 (configuration not stated)	-	-	-	-	7.9	-
C/C(CC(=O)Nc1ccccc1-c1ccccc1)=N\NC(=O)COc1ccc(C)cc1Br	6	-	-	-	-	-
Cc1ccc(NS(=O)(=O)c2cc([N+](=O)[O-])ccc2NNC(=S)Nc2cc(C)ccc2C)c(C)c1	6	-	-	-	-	-
O=C(O)C/C(=C\c1cc(Br)cs1)c1nc2ccccc2o1	-	-	-	-	6.1	-
O=S(=O)(NC1CC1)c1ccc(Cl)cc1F	-	-	-	-	-	-
COc1ccccc1CNCc1cc(Br)ccc1OC	-	-	-	-6	-	-
O=C(Nc1cccc([N+](=O)[O-])c1)Nc1cccs1	8	-	-	-	-	-
CCOc1ccccc1CNCc1ccc(C(=O)O)cc1	-	-	-	-	-	-
O=C(NC1CC1)c1ccc(Cl)c(S(=O)(=O)N2CCOCC2)c1	-	-	-	-	-	-
CCOC(=O)c1ccc(Nc2nc(-c3cccnc3)nc3ccccc23)cc1	-	-7.06	-	-	-	-
O=S(=O)(CCc1ccncc1)C1Cc2cccc3cccc1c23 (configuration not stated)	-	-	-	-	-	-
CCN(CC)CCNC(=S)Nc1ccc2nc(N3CCN(C)CC3)cc(C)c2c1	-	-	-	-	-	-
C[C@H](CO)N1C[C@H](C)[C@@H](CN(C)S(=O)(=O)c2ccc(F)cc2)Oc2ccc(NC(=O)C3CCCCC3)cc2C1=O	.	.	.	.	.	-
COc1ccccc1C(=O)NNC(=O)C(=O)Nc1ccc(C)c(Cl)c1	-	-	94	-	60.7	-
CCOC(=O)C1(CCCc2ccccc2)CCN(C(=O)CSC)CC1	-	-	-	-	-	-
CCc1nc(SCC(=O)NNC(=O)c2ccc(OC)cc2)c2ccccc2n1	-	-	-	-	-	-
CCOC(=O)c1ccc([N+](=O)[O-])c(CS(=O)(=O)c2ccc(Cl)cc2)c1	-	-	-	-	-	-
Clc1ccc(CSc2nnnn2-c2ccc3c(c2)OCO3)c(Cl)c1	-	-7	-	-	-	-
CN1CCN(C2=C(NS(=O)(=O)c3cccs3)C(=O)c3ccccc3C2=O)CC1	-	-	-	-	-	-
COc1ccccc1/C=C(/C(=O)OCC(=O)NCc1ccccc1)c1ccccc1	7	-8	-	-	-	-
